ChEMBL document CHEMBL1122806 (J Med Chem, 1984)
Each block holds one compound with its values, some of them ahead of it. Square brackets hold non-standard residues; d marks the D form. Peptide text beside a SMILES is read from it. Sta = CC(C)C[C@H](N)[C@@H](O)CC(=O)O

Legend:
Aminopeptidase N [1] = target: T1, Aminopeptidase N (Sus scrofa, UniProt P15145); assay: Compound was evaluated for the inhibition of Aminopeptidase M (AP-M) from porcine kidney and the inhibition constant was determined after preincubating the enzyme and inhibitor
T1 sequence (P15145 whole entry): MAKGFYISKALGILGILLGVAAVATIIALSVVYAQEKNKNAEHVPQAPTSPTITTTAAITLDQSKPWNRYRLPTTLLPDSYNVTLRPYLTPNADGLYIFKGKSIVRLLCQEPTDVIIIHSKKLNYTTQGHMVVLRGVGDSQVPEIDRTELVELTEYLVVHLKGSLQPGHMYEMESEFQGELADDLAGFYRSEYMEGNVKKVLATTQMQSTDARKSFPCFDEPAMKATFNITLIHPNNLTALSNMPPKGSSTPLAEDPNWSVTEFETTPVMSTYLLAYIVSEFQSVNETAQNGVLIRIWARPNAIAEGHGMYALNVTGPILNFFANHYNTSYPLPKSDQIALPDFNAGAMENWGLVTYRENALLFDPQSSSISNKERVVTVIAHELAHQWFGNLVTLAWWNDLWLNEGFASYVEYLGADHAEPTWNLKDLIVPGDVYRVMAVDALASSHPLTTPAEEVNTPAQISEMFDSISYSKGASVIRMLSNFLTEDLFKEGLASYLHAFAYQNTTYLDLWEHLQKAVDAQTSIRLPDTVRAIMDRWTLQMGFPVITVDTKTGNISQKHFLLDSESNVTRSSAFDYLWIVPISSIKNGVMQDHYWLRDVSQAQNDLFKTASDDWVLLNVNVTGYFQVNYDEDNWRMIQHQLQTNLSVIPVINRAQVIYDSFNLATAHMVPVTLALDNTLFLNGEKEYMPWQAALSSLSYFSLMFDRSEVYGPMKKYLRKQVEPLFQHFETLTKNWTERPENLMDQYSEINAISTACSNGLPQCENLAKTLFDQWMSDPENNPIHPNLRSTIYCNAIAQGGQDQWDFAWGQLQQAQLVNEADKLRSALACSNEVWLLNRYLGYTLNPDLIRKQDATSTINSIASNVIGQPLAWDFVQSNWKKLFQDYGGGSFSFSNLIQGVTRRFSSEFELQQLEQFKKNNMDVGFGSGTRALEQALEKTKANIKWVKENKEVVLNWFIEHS
In short: (§1)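 Initial rates came from reactions started by adding enzyme to substrate plus inhibitor. Final steady-state rates came after 15-20 min enzyme-inhibitor preincubation, with substrate added to start. Reaction velocities were analysed by Lineweaver-Burk plots.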

Aminopeptidase N [2] = target: T1, Aminopeptidase N; assay: Effect of inhibitor structure on the slow binding inhibition of Aminopeptidase M from porcine kidney was determined and Ki was reported which is obtained by the equation Ki[k4/(k3 + k4)]; in short: as §1
Aminopeptidase N [3] = target: T1, Aminopeptidase N; assay: Effect of inhibitor structure on the slow binding inhibition of Aminopeptidase M from porcine kidney was determined and the Ki was reported which is = k2/k1; in short: as §1
[4] = target: Cytosol aminopeptidase (Sus scrofa) (UniProt P28839); assay: Compound was evaluated for the inhibition of Leucine aminopeptidase from porcine kidney and the inhibition constant (Ka) was determined which is the apparent Km in the presence of tripeptide after preincubating the enzyme and inhibitor
Sequence of Cytosol aminopeptidase (Sus scrofa) (P28839 whole entry, looked up): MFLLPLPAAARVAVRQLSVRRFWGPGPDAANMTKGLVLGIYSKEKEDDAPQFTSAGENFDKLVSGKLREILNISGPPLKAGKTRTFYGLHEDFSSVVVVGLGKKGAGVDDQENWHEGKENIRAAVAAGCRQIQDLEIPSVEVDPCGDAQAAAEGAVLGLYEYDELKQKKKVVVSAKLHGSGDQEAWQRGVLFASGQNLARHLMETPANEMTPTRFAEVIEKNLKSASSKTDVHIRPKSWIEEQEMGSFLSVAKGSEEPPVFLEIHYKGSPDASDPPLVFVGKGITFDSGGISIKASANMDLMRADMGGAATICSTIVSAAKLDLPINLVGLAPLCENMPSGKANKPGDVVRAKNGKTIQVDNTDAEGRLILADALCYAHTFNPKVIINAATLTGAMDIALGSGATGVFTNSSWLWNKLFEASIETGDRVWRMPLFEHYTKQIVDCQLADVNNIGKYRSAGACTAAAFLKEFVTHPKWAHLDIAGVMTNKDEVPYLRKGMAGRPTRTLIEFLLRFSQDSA

Aminopeptidase N [5] = target: T1, Aminopeptidase N; assay: Compound was evaluated for the inhibition of Aminopeptidase M (AP-M) and the inhibition constant was determined after preincubating the enzyme and inhibitor; in short: as §1
Aminopeptidase N [6] = target: T1, Aminopeptidase N; assay: Effect of inhibitor structure on the slow binding inhibition of aminopeptidase M was determined and the Ki was reported which is = k2/k1; in short: as §1
Aminopeptidase N [7] = target: T1, Aminopeptidase N; assay: Effect of inhibitor structure on the slow binding inhibition of aminopeptidase M was determined and Ki* was reported which is obtained by the equation Ki[k4/(k3 + k4)]; in short: as §1

Ki (Aminopeptidase N [1]): 16.3 µM
Ki (Aminopeptidase N [2]): 16 µM
Ki (Aminopeptidase N [3]): 16 µM
SMILES: CC(C)CCNC(=O)[C@H](O)[C@@H](N)Cc1ccccc1

Ki (Aminopeptidase N [5]): 0.18 µM
SMILES: CC(C)CCNC(=O)[C@@H](NC(=O)[C@@H](NC(=O)[C@H](O)[C@@H](N)CC(C)C)C(C)C)C(C)C

Ki (Aminopeptidase N [6]): 40 µM
Ki (Aminopeptidase N [7]): 900 nM
Ki (Aminopeptidase N [5]): 0.94 µM
SMILES: CC(C)CC(N)C(O)C(=O)NC(C(=O)NC(CC(=O)O)C(=O)O)C(C)C (stereo unspecified)

Ki (Aminopeptidase N [1]): 1000 µM
SMILES: CC(C)CCNC(=O)[C@@H](NC(=O)[C@@H](NC(=O)C[C@H](O)[C@@H](N)CC(C)C)C(C)C)C(C)C

The next lines start with the compound.

SMILES: CC(C)C[C@H](N)[C@@H](O)CC(=O)N[C@H](C(=O)N[C@H](C(=O)N[C@@H](CC(=O)O)C(=O)O)C(C)C)C(C)C (H-[Sta]VVD-OH)
Ka [4]: 0.0057

SMILES: CC(C)C[C@H](NC(=O)[C@@H](O)[C@H](N)CC(C)C)C(=O)O
Ki (Aminopeptidase N [5]): 11.8 µM

SMILES: CC(C)C[C@@H](N)CC(=O)N[C@H](C(=O)N[C@H](C(=O)N[C@@H](CC(=O)O)C(=O)O)C(C)C)C(C)C
Ki (Aminopeptidase N [5]): 25 µM
